pIC50: −log10 of the molar value. Values belong to the compound of their own block, whether it stands above or below them. Activity calls are given as the source filed them. The calls are words filed in the database; no cut-off is given here.
What was measured:
U-87 MG [1] = test: Antiproliferative activity against human U-87 MG cells incubated for 48 hrs by MTT assay
U-87 MG [2] = test: Antitumor activity against human U-87 MG cells implanted in nude mouse assessed as reduction in Ki67 expression at 75 mg/kg/day, po administered 5 times a week for 4 weeks by IHC analysis; assay type: functional, U-87MG ATCC; set-up: scale not given: the % may be the effect or the level left
NIH3T3 = test: Cytotoxicity against mouse NIH/3T3 cells incubated for 48 hrs by MTT assay; assay type: toxicity, cell-based; settings: nih3t3, 48 h
U-87 MG [3] = test: Antitumor activity against human U-87 MG cells implanted in nude mouse assessed as reduction in CD31 expression at 50 mg/kg/day, po administered 5 times a week for 4 weeks by IHC analysis; assay type: functional, U-87MG ATCC; set-up: scale not given: the % may be the effect or the level left
U-87 MG [4] = test: Anti-invasive activity against human U-87 MG cells assessed as reduction in number of cells at upper well at 0.3 uM incubated for 24 hrs by crystal violet staining based inverted microscope analysis; assay type: functional, U-87MG ATCC
Outline: (§1)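 Transwell top chambers coated with Matrigel (1:9 in serum-free DMEM). U-87 MG cells pretreated 20 min with 0.1% DMSO or compound, seeded at 1×10^4 cells/well, with complete medium below. After 24 h, non-invading cells removed and the rest fixed in paraformaldehyde, stained with 0.1% crystal violet, imaged at ×100 in six random fields and counted.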

HUVEC [5] = test: Anti-angiogenesis activity in HUVEC assessed as reduction in tube formation at 0.1 uM incubated for 24 hrs by matrigel based light microscopic analysis; assay type: functional, Homo sapiens; set-up: scale not given: the % may be the effect or the level left
HUVEC [6] = test: Anti-angiogenesis activity in HUVEC assessed as reduction in tube formation at 0.5 uM incubated for 24 hrs by matrigel based light microscopic analysis; assay type: functional, Homo sapiens; set-up: scale not given: the % may be the effect or the level left
U-87 MG [7] = test: Induction of cell cycle arrest in human U-87 MG cells assessed as increase in G2/M phase cell population at 3 uM incubated for 48 hrs by PI staining based flow cytometry analysis (reference value: 14.5 %); assay type: functional, U-87MG ATCC
U-87 MG [8] = test: Anti-invasive activity against human U-87 MG cells assessed as reduction in number of cells at upper well at 3 uM incubated for 24 hrs by crystal violet staining based inverted microscope analysis; assay type: functional, U-87MG ATCC; outline: as §1
[9] = Cmax in rat at 52.5 mg/kg, po measured upto 48 hrs by LC analysis; assay type: ADME, organism-based; settings: in vivo
Outline: (§2)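 Rats (n=5) dosed orally once with 52.5 mg/kg, dispersed in sodium carboxymethyl cellulose. Plasma separated at 1200×g, deproteinated with acetonitrile, then analysed by UHPLC on a C18 column with a methanol/formic acid eluent.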

[10] = AUC in rat at 52.5 mg/kg, po measured upto 48 hrs by LC analysis; assay type: ADME, organism-based; settings: in vivo; outline: as §2
U-87 MG [11] = test: Induction of cell cycle arrest in human U-87 MG cells assessed as decrease in G0 phase cell population at 3 uM incubated for 48 hrs by PI staining based flow cytometry analysis (reference value: 71.6 %); assay type: functional, U-87MG ATCC; set-up: scale not given: the % may be the effect or the level left
U-87 MG [12] = test: Antitumor activity against human U-87 MG cells implanted in nude mouse assessed as reduction in CD31 expression at 75 mg/kg/day, po administered 5 times a week for 4 weeks by IHC analysis; assay type: functional, U-87MG ATCC; set-up: scale not given: the % may be the effect or the level left
HUVEC [13] = test: Anti-angiogenesis activity in HUVEC assessed as reduction in tube formation at 2 uM incubated for 24 hrs by matrigel based light microscopic analysis; assay type: functional, Homo sapiens; set-up: scale not given: the % may be the effect or the level left
Mus musculus = species on record: Mus musculus; settings: dose 50-75 mg/kg/day, route po, time 4.0 weeks
U-87 MG [14] = test: Induction of cell cycle arrest in human U-87 MG cells assessed as increase in G2/M phase cell population at 0.3 uM incubated for 48 hrs by PI staining based flow cytometry analysis (reference value: 14.5 %); assay type: functional, U-87MG ATCC
U-87 MG [15] = test: Induction of cell cycle arrest in human U-87 MG cells assessed as decrease in G0 phase cell population at 1 uM incubated for 48 hrs by PI staining based flow cytometry analysis (reference value: 71.6 %); assay type: functional, U-87MG ATCC; set-up: scale not given: the % may be the effect or the level left
U-87 MG [16] = test: Induction of cell cycle arrest in human U-87 MG cells assessed as decrease in G0 phase cell population at 0.3 uM incubated for 48 hrs by PI staining based flow cytometry analysis (reference value: 71.6 %); assay type: functional, U-87MG ATCC; set-up: scale not given: the % may be the effect or the level left
[17] = Tmax in rat at 52.5 mg/kg, po measured upto 48 hrs by LC analysis; assay type: ADME, organism-based; settings: in vivo; outline: as §2
U-87 MG [18] = test: Induction of cell cycle arrest in human U-87 MG cells assessed as increase in G2/M phase cell population at 1 uM incubated for 48 hrs by PI staining based flow cytometry analysis (reference value: 14.5 %); assay type: functional, U-87MG ATCC
[19] = Terminal half-life in rat at 52.5 mg/kg, po measured upto 48 hrs by LC analysis; assay type: ADME, organism-based; settings: in vivo, read-out: beta t1/2 (converted); outline: as §2
U-87 MG [20] = test: Antitumor activity against human U-87 MG cells implanted in nude mouse assessed as reduction in Ki67 expression at 50 mg/kg/day, po administered 5 times a week for 4 weeks by IHC analysis; assay type: functional, U-87MG ATCC; set-up: scale not given: the % may be the effect or the level left
U-87 MG [21] = test: Inhibition of colony formation in human U-87MG cells

pIC50 (U-87 MG [1]): 4.52
Structure (SMILES): CNC(=O)c1ccsc1Nc1nc(Nc2ccc(N3CCC(N4CCOCC4)CC3)cc2)ncc1Br

pIC50 (U-87 MG [1]): 4.59
Structure (SMILES): COc1cc(CCc2cc(NC(=O)c3ccc(N4C[C@@H](C)N[C@@H](C)C4)cc3)n[nH]2)cc(OC)c1 [FEXAGRATINIB]

pIC50 (U-87 MG [1]): 5.43
Structure (SMILES): CNC(=O)c1ccsc1Nc1nc(Nc2ccc(N3CCN(CCO)CC3)cc2)ncc1C(F)(F)F

pIC50 (U-87 MG [1]): 4.94
Structure (SMILES): CNC(=O)c1ccsc1Nc1nc(Nc2ccc(N3CCC(N4CCOCC4)CC3)cc2)ncc1C

pIC50 (U-87 MG [1]): < 4.30
Structure (SMILES): CNC(=O)c1cc(C(C)(C)C)sc1Nc1nc(Nc2ccc(N3CCOCC3)cc2)ncc1C(F)(F)F

pIC50 (U-87 MG [1]): 5.37
Structure (SMILES): CNC(=O)c1ccsc1Nc1nc(Nc2ccc(N3CCC(N4CCOCC4)CC3)cc2)ncc1Cl

The next lines start with the compound.

Structure (SMILES): CNC(=O)c1ccsc1Nc1nc(Nc2ccc(N3CCC(N4CCOCC4)CC3)cc2)ncc1C(F)(F)F
Activity (U-87 MG [2]): 62%
Activity (NIH3T3): Non-Toxic
Activity (U-87 MG [3]): 78.9%
Activity (U-87 MG [4]): 71
Activity (HUVEC [5]): 10.4%
Activity (HUVEC [6]): 59.7%
Activity (U-87 MG [7]): 86.8%
Activity (U-87 MG [8]): 24
Cmax [9]: 3900 ng/mL
AUC at 48 h [10]: 71500 ng·h/mL
Activity (U-87 MG [11]): 9.36%
Activity (U-87 MG [12]): 37.5%
Activity (HUVEC [13]): 81%
inhibition (Mus musculus): Active
Activity (U-87 MG [14]): 56.8%
Activity (U-87 MG [15]): 16.6%
Activity (U-87 MG [16]): 34.4%
Tmax [17]: 4.4 h
Activity (U-87 MG [18]): 79.4%
half-life [19]: 14.3 h
Activity (U-87 MG [20]): 38.4%
pIC50 (U-87 MG [1]): 5.62
pIC50 (U-87 MG [21]): 6.92

Structure (SMILES): CNC(=O)c1ccsc1Nc1nc(Nc2ccc(CS(=O)(=O)N3CCOCC3)cc2)ncc1C(F)(F)F
pIC50 (U-87 MG [1]): 4.72

Structure (SMILES): CNC(=O)c1ccsc1Nc1nc(Nc2ccc(N3CCC(N4CCCCC4)CC3)cc2)ncc1C(F)(F)F
pIC50 (U-87 MG [1]): 5.56

Structure (SMILES): CNC(=O)c1ccsc1Nc1nc(Nc2ccc(CCN3CCS(=O)(=O)CC3)cc2)ncc1C(F)(F)F
pIC50 (U-87 MG [1]): 4.91

Structure (SMILES): CNC(=O)c1ccsc1Nc1nc(Nc2ccc(OCCN3CCOCC3)cc2)ncc1C(F)(F)F
pIC50 (U-87 MG [1]): 4.92

Structure (SMILES): CNC(=O)c1ccsc1Nc1nc(Nc2ccc(N3CCOCC3)cc2)ncc1C(F)(F)F
pIC50 (U-87 MG [1]): < 4.30

Structure (SMILES): CNC(=O)c1ccsc1Nc1nc(Nc2cccc(N3CCOCC3)c2)ncc1C(F)(F)F
pIC50 (U-87 MG [1]): 4.72

Structure (SMILES): CNC(=O)c1cc(-c2ccccc2)sc1Nc1nc(Nc2ccc(N3CCOCC3)cc2)ncc1C(F)(F)F
pIC50 (U-87 MG [1]): 4.63
